Assay outcomes from PubChem BioAssay.
The list is a sample of the results.
Apaf1 activ: human Apaf-1 activation; Apaf-1 apoptosome caspase-3 activation, DEVD-Rh110 fluorescence; stronger effect = lower value; actives 0.31% (n = 330,000); activity change, negative = activation, % at 20 µM; AID 489031; O14727;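 active = activity change at or below -40% at 20 µM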
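Material: reconstituted apoptosome of Apaf-1, cytochrome c, caspase-9, procaspase-3; times: 30 min preincubation, 50 min reaction, room temperature; measured by: fluorescence, 540 nm emission, 480 nm excitation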
Rh110 act interf: counter-screen for Apaf-1 activators: fluorescence interference | shares compounds with Apaf1 activ | Rh110 fluorescence interference, quenched caspase reaction, Ex480/Em540 | fluorescence interference (activity change), % at 20 µM, hits read low | 980 tested, under 10 active;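 active = mean activity change at or below -40% when tested at 20 µM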
Apaf-1 act conf: Apaf-1 (human) activation, single-dose confirmed; shares compounds with Apaf1 activ; reconstituted apoptosome caspase-3 activity, DEVD-Rh110 fluorescence; stronger effect = lower value; activity change, negative = activation, % at 20 µM; actives 5% (n = 980);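 active = mean activity change at or below -40%, meaning activation of 40% or more, at 20 µM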
Fluor interf act: counter-screen for Apaf-1 activators: fluorescence interference, dose response; 55 tested, under 10 active; shares compounds with Apaf1 activ; fluorescence interference counterscreen, Apaf-1 activator assay; EC50, µM; call rule not given here
Numbers stand for hits.

`CC(C)CCn1c(CN2CCOCC2)nc2c1c(=O)n(C)c(=O)n2C` gave Apaf1 activ -44, Rh110 act interf inactive and Apaf-1 act conf inactive.
CCOC(=O)c1[nH]c(COC(=O)c2ccccc2NC(=O)c2ccco2)c(C(=O)OCC)c1C was read as Apaf1 activ -383, Rh110 act interf inactive and Apaf-1 act conf inactive.
Screening CC1=NN(c2ccc(C(=O)O)c(N)c2)C(=O)C1 returned Apaf1 activ inactive.
Cn1nc(-c2ccc(Cl)cc2)nc2c(=O)n(C)c(=O)nc1-2 was read as Apaf1 activ inactive.
`O=C(C[C@H]1C[C@H](C(=O)N2CCCCC2)[C@@]2(CCc3ccccc3)c3[nH]c4ccc(Cl)cc4c3CCN2C1=O)NCCCn1ccnc1` gave Apaf1 activ inactive.
For CCC1=NNc2cccc3c(OC)ccc1c23 the results were Apaf1 activ inactive.
For O=[N+]([O-])c1cc([N+](=O)[O-])c2nonc2c1Nc1ccc(O)cc1 the results were Apaf1 activ inactive.
For COc1ccc2c(c1)c1ccc3c(c1n2C)C(=O)C=CC3=O the results were Apaf1 activ inactive.
Screening CCCCN(CC)c1nc(N)c2c(N)nc(OCC)cc2c1C#N returned Apaf1 activ inactive.
Oc1ccc2ccccc2c1C=NC12CN3CCN(CN(C3)C1)C2 was read as Apaf1 activ inactive.
For O=C(CSc1nncc2ccccc12)N1CCOCC1 the results were Apaf1 activ -543, Rh110 act interf inactive and Apaf-1 act conf inactive.
For COc1ccc(-c2cc3c(nn2)-c2ccccc2C3=O)cc1 the results were Apaf1 activ inactive.
`CCOc1cccc(N(C(=O)C2COc3ccccc3O2)C(C(=O)NC2CCCCC2)c2ccc(O)cc2)c1` (stereo unspecified) gave Apaf1 activ inactive.
For COc1ccc(C2=NO[C@@H]3[C@@H]4C[C@@H]([C@H]5C(=O)N(C)C(=O)[C@@H]45)[C@H]23)c(OC)c1 the results were Apaf1 activ -63, Rh110 act interf inactive and Apaf-1 act conf inactive.
`C=CCN(CC=C)C(=S)Nc1ccc2nsnc2c1` gave Apaf1 activ inactive.
CCC(CO)Oc1cc(NCc2ccc(C)cc2)c2ncn(C(C)C)c2c1 (stereo unspecified) was read as Apaf1 activ inactive.
`COC(=O)CCC(=O)OC1(C)C(=O)C=C2C=C(C3CC3)N(CC(C)C)C=C2C1=O` (stereo unspecified) gave Apaf1 activ inactive.
For S=c1[nH]nc(-c2ccncc2)n1/N=C/c1cn(-c2ccccc2)nc1-c1ccc(Cl)cc1 the results were Apaf1 activ -59, Rh110 act interf inactive and Apaf-1 act conf inactive.
CN(C)CCCN1c2ccccc2Sc2ccc(C(F)(F)F)cc21 was read as Apaf1 activ inactive.
CCOC12NC(=O)CC(=O)N1C(c1ccccc1)=CS2 (stereo unspecified) was read as Apaf1 activ -294, Rh110 act interf inactive and Apaf-1 act conf inactive.
Screening C/C(=N\NC(=O)Cc1cc(=O)[nH][nH]1)c1cccc([N+](=O)[O-])c1 returned Apaf1 activ inactive.
For CCOc1ccc(NC(=O)c2c[nH]n3c(=O)cc(C4CCN(C(=O)OC(C)(C)C)CC4)nc23)cc1 the results were Apaf1 activ inactive.
Screening O=C(Nc1cccc2cccnc12)c1cccc([N+](=O)[O-])c1 returned Apaf1 activ -342, Rh110 act interf inactive and Apaf-1 act conf inactive.
CCNC(=S)Nc1cccc(NC(=O)c2ccccc2O)c1 was read as Apaf1 activ -206, Rh110 act interf inactive and Apaf-1 act conf inactive.
For COc1ccc(CCN(C)C(=O)C2CC(=O)N(Cc3ccc(C)cc3)C2)cc1OC (stereo unspecified) the results were Apaf1 activ inactive.
Screening COc1cccc(CNc2cccc3cccnc23)c1O returned Apaf1 activ inactive.
`CSc1ccc(C=NNc2ccc(S(=O)(=O)Nc3ccccc3C(=O)O)cc2[N+](=O)[O-])cc1` gave Apaf1 activ -90, Rh110 act interf inactive, Apaf-1 act conf -133 and Fluor interf act inactive.
For CCOC(=O)c1c(NC(=O)CN2CCN(C(=O)c3ccco3)CC2)sc2c1CCCC2 the results were Apaf1 activ inactive.
O=C(Nc1ccccc1O)c1ccc2c(c1)C(=O)N(Cc1ccco1)C2=O was read as Apaf1 activ -93.2, Rh110 act interf inactive and Apaf-1 act conf inactive.
Screening Clc1ccc(/C=N/Nc2ncnc3ccccc23)cc1Cl returned Apaf1 activ inactive.
Screening O=[N+]([O-])c1cc(CN2CCN(c3cccc(C(F)(F)F)c3)CC2)c2cccnc2c1O returned Apaf1 activ inactive.
Nc1c(C(=O)NCCN2CCOCC2)c2nc3ccccc3nc2n1CCc1ccccc1F was read as Apaf1 activ inactive.
`CN(CCO)c1cc(Sc2nc3ccccc3s2)c2nonc2c1[N+](=O)[O-]` gave Apaf1 activ inactive.
For C#CCOCCOCCOCCNc1nc(N2CCN(C(=O)CCCCCCCCCCNC(=O)[C@H](CCCCN)n3cc(C[C@@H](C)CC)nn3)CC2)nc(N2CCN(C(=O)CCCCCCCCCCNC(=O)[C@@H]([C@H](C)O)n3cc(C)nn3)CC2)n1 the results were Apaf1 activ inactive.
Screening CC(=O)Nc1ccc(NC(=O)C2CC(=O)Nc3nc4ccccc4n32)cc1 (stereo unspecified) returned Apaf1 activ -43.4, Rh110 act interf inactive and Apaf-1 act conf inactive.
Screening Cn1cc([N+](=O)[O-])c(C(=O)NNC(=O)c2ccc([N+](=O)[O-])cc2Cl)n1 returned Apaf1 activ -160.7, Rh110 act interf inactive and Apaf-1 act conf inactive.
Screening CC(C)(C)NC(=O)c1cc(-c2ccc3c(c2)OCO3)nc2ccccc12 returned Apaf1 activ -71, Rh110 act interf inactive and Apaf-1 act conf inactive.
`CCc1ccccc1OC[C@@H](O)CN[C@H]1CCCc2ccccc21` gave Apaf1 activ inactive.
Screening O=C(OCC(=O)N1CCN(S(=O)(=O)c2ccc(Cl)cc2)CC1)c1ccc([N+](=O)[O-])o1 returned Apaf1 activ inactive.
Screening CCN1CCN(Cc2ccc(NC(=O)c3ccc(C)c(NC(=O)c4cc(-c5ccc(Br)cc5)n[nH]4)c3)cc2C(F)(F)F)CC1 returned Apaf1 activ inactive.
